Experimental data gathered from unrelated publications.
Protocols differ between the studies behind these lines.
Target: Calcium/calmodulin-dependent protein kinase kinase 1 (CAMKK1, Homo sapiens, UniProt Q8N5S9)

O=c1[nH]c2ccccc2n1C1CCN(Cc2ccc(-c3[nH]c4cc5ncnc5cc4nc3-c3ccccc3)cc2)CC1
remaining signal (cell-free assay; 0.5 µM): 117%

Nc1ncc(-c2nc(N3CCOCC3)nc(N3CCOCC3)n2)c(C(F)F)n1
remaining binding (binding, competition with immobilised ligand; 10 µM): 70%

Cc1nn(C)cc1-c1nc2c(N3CCN(Cc4ccc(Cl)cc4)CC3)c(Cl)cnc2[nH]1
remaining binding (binding, competition with immobilised ligand; 1 µM): 100%

CC(C)(C)c1cc(C=C(C#N)C#N)cc(Br)c1O
remaining activity (enzyme activity, inhibitor; 0.5 µM): 120%

N#CC1(c2ccccn2)CCN(Cc2cc(C(=O)O)c(=O)n3ccccc23)CC1
remaining binding (cell-free assay, competition with immobilised ligand; 1 µM): 100%

Cn1cc(-c2cccc(N3CCc4c(sc5c4CC(C)(C)C5)C3=O)c2CO)cc(Nc2ccncn2)c1=O
inhibition (enzyme activity, inhibitor; 1 µM): 4%

Cn1cncc1[C@](O)(COc1ccc(C#N)cc1-c1ccc(OC(F)(F)F)cc1)c1ccc(C#N)cc1
remaining binding (cell-free assay, competition with immobilised ligand; 1 µM): 77%

COc1ncccc1-c1cnn2ccc(N3CCN(C(=O)OC(C)C)CC3)nc12
remaining binding (binding, competition with immobilised ligand; 1 µM): 77%
